Assay results of several laboratories.
Lines come from different studies, so protocols differ.
Target: Serine/threonine-protein kinase D2 (PRKD2, Homo sapiens, UniProt Q9BZL6)
Sequence (Q9BZL6 1-878, as in one of the studies): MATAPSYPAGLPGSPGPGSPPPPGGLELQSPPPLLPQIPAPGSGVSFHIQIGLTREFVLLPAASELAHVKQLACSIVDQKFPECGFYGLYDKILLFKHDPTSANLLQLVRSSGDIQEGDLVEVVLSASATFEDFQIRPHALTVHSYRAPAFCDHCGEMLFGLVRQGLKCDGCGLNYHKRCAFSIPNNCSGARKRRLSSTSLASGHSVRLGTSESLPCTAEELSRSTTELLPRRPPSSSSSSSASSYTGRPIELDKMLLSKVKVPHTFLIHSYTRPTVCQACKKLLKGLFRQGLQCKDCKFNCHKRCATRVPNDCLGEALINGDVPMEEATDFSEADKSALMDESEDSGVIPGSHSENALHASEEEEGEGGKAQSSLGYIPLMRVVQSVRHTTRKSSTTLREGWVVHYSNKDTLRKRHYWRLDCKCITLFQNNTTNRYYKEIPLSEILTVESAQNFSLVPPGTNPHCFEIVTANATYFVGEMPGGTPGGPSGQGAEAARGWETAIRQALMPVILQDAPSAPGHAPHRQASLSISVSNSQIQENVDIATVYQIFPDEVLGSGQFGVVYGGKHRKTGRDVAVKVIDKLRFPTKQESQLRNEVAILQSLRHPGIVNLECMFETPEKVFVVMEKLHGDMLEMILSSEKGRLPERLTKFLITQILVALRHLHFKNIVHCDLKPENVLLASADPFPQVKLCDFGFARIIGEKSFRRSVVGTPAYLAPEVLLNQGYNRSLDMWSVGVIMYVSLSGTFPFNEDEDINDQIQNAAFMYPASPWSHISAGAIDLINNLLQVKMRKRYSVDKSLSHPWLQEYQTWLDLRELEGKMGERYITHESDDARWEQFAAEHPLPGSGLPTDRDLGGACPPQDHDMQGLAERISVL

Cc1ccc(NC(=O)c2ccnc(C(F)(F)F)c2)cc1-c1cc(OCCO)nc(N2CCOCC2)c1 — remaining binding (binding; 1 µM): 88%
C#Cc1cc(-c2cc(Nc3nc(N[C@@H](C)c4ccc(F)cn4)ncc3Cl)n[nH]2)ccc1C=O — inhibition (enzyme activity; inhibitor; 0.2 µM): 5.36%
C1=C/COCc2cc(ccc2OCCN2CCCC2)Nc2nccc(n2)-c2cccc(c2)COC/1 — remaining binding (binding; 0.1 µM): 100%
Cc1cc(O)c(-c2ccc([C@@H](C)CN(C)C)cc2)c2c1[nH]c(=O)c1sccc12 — inhibition (enzyme activity; inhibitor; 0.1 µM): -4.52%
CCCCC(=O)Nc1ccc(-c2ccc3ncn(CCC)c(=O)c3c2)cn1 — remaining binding (binding; competition with immobilised ligand; 0.5 µM): 88%
CO[C@@H]1[C@H](N(C)C(=O)c2ccccc2)C[C@H]2O[C@]1(C)n1c3ccccc3c3c4c(c5c6ccccc6n2c5c31)C(=O)NC4 — inhibition (enzyme activity; inhibitor; 1 µM): 18%
COc1ccc2oc(-c3ccc4nc(N)oc4c3)c/c(=N\c3ccccc3NC(=O)CCN)c2c1 — remaining binding (binding; 1 µM): 94%
C=CC(=O)N1CCC([C@@H]2CCNc3c(C(N)=O)c(-c4ccc(Oc5ccccc5)cc4)nn32)CC1 — inhibition (enzyme activity; inhibitor; 1 µM): 3%
C[C@H]1CC[C@H](n2c3cnccc3c3cnc(Nc4ccc5c(n4)CCN(C(=O)CO)C5)nc32)CC1 — remaining signal (cell-free assay; 1 µM): 100%
